Data published in ChEMBL document CHEMBL3097988, “Synthesis and characterization of new N-(4-(4-chloro-1H-imidazol-1-yl)-3-methoxyphenyl)amide/sulfonamide derivatives as possible antimicrobial and antitubercular agents” (2014).
In brackets after ≈: the same amount, converted by molar mass.

Test system: Mycobacterium tuberculosis
Experiment: Antimicrobial activity against multi drug-resistant Mycobacterium tuberculosis after 7 days by resazurin assay
Type: functional
Conditions: 168 h
How it was run: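 Resazurin microtitre assay. Cultures were grown in Middlebrook 7H9 with 10% OADC and added to fresh medium in 96-well plates. Test compounds came from 2 mg/mL DMF stocks, with DMF-only controls. Plates were incubated 7 days at 37 °C, then resazurin was added and read after 1 h at 37 °C. MIC was the lowest concentration preventing the blue-to-pink change.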

**Q.** Which MIC does the source give for `COc1cc(NS(=O)(=O)C2(c3ccc(Cl)cc3)CC2)ccc1-n1cnc(Cl)c1` here?
**A.** Its MIC is over 50 µg/mL.

**Q.** For `COc1cc(NS(=O)(=O)c2ccccc2)ccc1-n1cnc(Cl)c1`, which MIC is on record?
**A.** The MIC was 25 µg/mL (≈ 68.7 µM).

**Q.** For `COc1ccc(S(=O)(=O)Nc2ccc(-n3cnc(Cl)c3)c(OC)c2)cc1OC`, which MIC is on record?
**A.** Its MIC is over 50 µg/mL.

**Q.** Which MIC does the source give for `COc1cc(NS(=O)(=O)c2ccc([N+](=O)[O-])cc2)ccc1-n1cnc(Cl)c1` here?
**A.** The MIC was 6.25 µg/mL (≈ 15.3 µM).

**Q.** For `COc1cc(NS(=O)(=O)c2cccc(C(C)C#N)c2)ccc1-n1cnc(Cl)c1` (centres undefined), which MIC is on record?
**A.** Its MIC is 25 µg/mL (≈ 60 µM).

**Q.** `COc1cc(NC(=O)c2ccccc2)ccc1-n1cnc(Cl)c1` was tested. Which MIC did it give?
**A.** The MIC was 25 µg/mL (≈ 76.3 µM).

**Q.** How did the MIC turn out when `COc1cc(NC(=O)c2ccc([N+](=O)[O-])cc2)ccc1-n1cnc(Cl)c1` was run?
**A.** Its MIC is over 50 µg/mL.

**Q.** Which MIC does the source give for `COc1cc(NC(=O)c2cccc(C(C)C#N)c2)ccc1-n1cnc(Cl)c1` (centres undefined) here?
**A.** Its MIC is over 50 µg/mL.

**Q.** With `COc1cc(NS(=O)(=O)c2ccc(Cl)cc2Cl)ccc1-n1cnc(Cl)c1` as the compound, how does the MIC read?
**A.** The MIC was over 50 µg/mL.

**Q.** For `COc1cc(NS(=O)(=O)Cc2cccc(C(F)(F)F)c2)ccc1-n1cnc(Cl)c1`, which MIC is on record?
**A.** The MIC was over 50 µg/mL.

**Q.** Which MIC does the source give for `COc1cc(NS(=O)(=O)c2ccco2)ccc1-n1cnc(Cl)c1` here?
**A.** Its MIC is 25 µg/mL (≈ 70.7 µM).

**Q.** With `COc1cc(NS(=O)(=O)c2cc(F)cc(C(F)(F)F)c2)ccc1-n1cnc(Cl)c1` as the compound, how does the MIC read?
**A.** Its MIC is 6.25 µg/mL (≈ 13.9 µM).

**Q.** For `COc1cc(NS(=O)(=O)c2ccc(C(F)(F)F)cc2)ccc1-n1cnc(Cl)c1`, which MIC is on record?
**A.** The MIC was 6.25 µg/mL (≈ 14.5 µM).

**Q.** For `COc1cc(NS(=O)(=O)c2cccc([N+](=O)[O-])c2Cl)ccc1-n1cnc(Cl)c1`, which MIC is on record?
**A.** Its MIC is 25 µg/mL (≈ 56.4 µM).

**Q.** For `COc1cc(NS(=O)(=O)c2c(F)ccc(C(F)(F)F)c2Cl)ccc1-n1cnc(Cl)c1`, which MIC is on record?
**A.** The MIC was 6.25 µg/mL (≈ 12.9 µM).

**Q.** Which MIC does the source give for `COc1cc(F)c(S(=O)(=O)Nc2ccc(-n3cnc(Cl)c3)c(OC)c2)c(C(F)(F)F)c1` here?
**A.** Its MIC is 25 µg/mL (≈ 52.1 µM).

**Q.** How did the MIC turn out when `COc1cc(NS(=O)(=O)c2cccs2)ccc1-n1cnc(Cl)c1` was run?
**A.** The MIC was over 50 µg/mL.

**Q.** For `COc1cc(NC(=O)c2ccc(Cl)cc2Cl)ccc1-n1cnc(Cl)c1`, which MIC is on record?
**A.** Its MIC is 25 µg/mL (≈ 63 µM).

**Q.** For `COc1cc(NC(=O)Cc2cccc(C(F)(F)F)c2)ccc1-n1cnc(Cl)c1`, which MIC is on record?
**A.** Its MIC is over 50 µg/mL.

**Q.** For `COc1cc(NC(=O)c2ccco2)ccc1-n1cnc(Cl)c1`, which MIC is on record?
**A.** Its MIC is over 50 µg/mL.

**Q.** For `COc1cc(NC(=O)c2cc(F)cc(C(F)(F)F)c2)ccc1-n1cnc(Cl)c1`, which MIC is on record?
**A.** Its MIC is over 50 µg/mL.

**Q.** `COc1cc(NC(=O)c2ccc(C(F)(F)F)cc2)ccc1-n1cnc(Cl)c1` was tested. Which MIC did it give?
**A.** Its MIC is over 50 µg/mL.

**Q.** `COc1cc(NC(=O)c2cccc([N+](=O)[O-])c2Cl)ccc1-n1cnc(Cl)c1` was tested. Which MIC did it give?
**A.** The MIC was over 50 µg/mL.

**Q.** `COc1cc(NC(=O)c2c(F)ccc(C(F)(F)F)c2Cl)ccc1-n1cnc(Cl)c1` was tested. Which MIC did it give?
**A.** The MIC was 25 µg/mL (≈ 55.8 µM).

**Q.** For `COc1cc(F)c(C(=O)Nc2ccc(-n3cnc(Cl)c3)c(OC)c2)c(F)c1`, which MIC is on record?
**A.** The MIC was over 50 µg/mL.

**Q.** How did the MIC turn out when `COc1cc(NC(=O)c2cccs2)ccc1-n1cnc(Cl)c1` was run?
**A.** The MIC was over 50 µg/mL.

**Q.** With `COc1cc(NC(=O)C2(c3ccc(Cl)cc3)CC2)ccc1-n1cnc(Cl)c1` as the compound, how does the MIC read?
**A.** Its MIC is 25 µg/mL (≈ 62.1 µM).

**Q.** For `NNC(=O)c1ccncc1` [ISONIAZID], which MIC is on record?
**A.** The MIC was 12.5 µg/mL (≈ 91.1 µM).

**Q.** `CO[C@H]1/C=C/O[C@@]2(C)Oc3c(C)c(O)c4c(O)c(c(/C=N/N5CCN(C)CC5)c(O)c4c3C2=O)NC(=O)/C(C)=C\C=C\[C@H](C)[C@H](O)[C@@H](C)[C@@H](O)[C@@H](C)[C@H](OC(C)=O)[C@@H]1C` [RIFAMPIN] was tested. Which MIC did it give?
**A.** Its MIC is 25 µg/mL (≈ 30.4 µM).
